The text below walks through data of ChEMBL document CHEMBL4316599, “Synthesis, in vitro and in vivo biological evaluation of substituted 3-(5-imidazo[2,1-b]thiazolylmethylene)-2-indolinones as new potent anticancer agents” (Eur J Med Chem, 2019).

In general, GI50 refers to the concentration at which growth is held to half of that of the control. Read a low GI50 as more potent growth inhibition. Usually TGI stands for the concentration at which net growth stops. As a reminder, the LC50 is the concentration that kills 50% of the test population. A low value points to greater toxicity.

Molecules are shown by their SMILES.

Type in all cases: functional
One assay relates to Leukemia cell. As to the kind of experiment: Cytotoxicity against human leukemia cells after 48 hrs by SRB assay. The method, boiled down:
(§1)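 NCI-60 screen: single-dose pass at 10^-5 M, then a five-concentration assay from 10^-9 to 10^-4 M (highest 100 μM). Exposure was 48 h under standard NCI protocols. GI50, TGI and LC50 were derived per cell line and averaged by subpanel. Repeated tests are the mean of two experiments.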
On the technique in general: In SRB staining, fixed cells bind dye roughly in proportion to their protein.

In the next assay the test system is CNS carcinoma cell. As to the kind of experiment: Cytotoxicity against human CNS cancer cells after 48 hrs by SRB assay. The note with it: for CC50: read-out: LC50 (the source's name). The method, boiled down:
as §1

The next assay deals with Melanoma cell line. The assay can be described thus: Cytotoxicity against human melanoma cells after 48 hrs by SRB assay. The note with it: for CC50: read-out: LC50 (the source's name). Summed up: as §1
The next assay deals with Renal cancer cell line. The assay can be described thus: Cytotoxicity against human renal cancer cells after 48 hrs by SRB assay. The method, boiled down:
as §1

A short description of assay [1]: Cytotoxicity against human COLON cells after 48 hrs by SRB assay. The note with it: for CC50: read-out: LC50 (the source's name). The method, boiled down: as §1
The test system of another assay is NSCLC. The assay can be described thus: Cytotoxicity against human NSCLC cells after 48 hrs by SRB assay. Summed up:
as §1

In the next assay the test system is Prostatic carcinoma cell. As to the kind of experiment: Cytotoxicity against human prostate cancer cells after 48 hrs by SRB assay. The method, boiled down:
as §1

The test system of the next assay is Ovarian carcinoma cell. As to the kind of experiment: Cytotoxicity against human ovarian cancer cells after 48 hrs by SRB assay. Summed up: as §1
The next assay concerns Breast carcinoma cell. As to the kind of experiment: Cytotoxicity against human breast cancer cells after 48 hrs by SRB assay. Summed up: as §1

Take `O=C1Nc2ccc(O)cc2/C1=C/c1c(-c2ccncc2)nc2sccn12`: the GI50 with Leukemia cell was found to be 10.1 µM; with CNS carcinoma cell, 4.46 µM; with Melanoma cell line it was 15.8 µM; in the assay on Renal cancer cell line it was 43 µM; in assay [1], 7.5 µM; with NSCLC, 21.2 µM. Also, the GI50 in the assay on Prostatic carcinoma cell is 15 µM; in the assay with Ovarian carcinoma cell, 33.8 µM; in the assay with Breast carcinoma cell, 4.43 µM. The TGI with Leukemia cell was determined as 67.6 µM; with CNS carcinoma cell, 80.4 µM; in the assay on Melanoma cell line it was 89.4 µM; in the assay on Renal cancer cell line it was 90.1 µM; in assay [1] it was 93 µM; in the assay on NSCLC, 76.8 µM. Also, the figures for the TGI in the assay on Ovarian carcinoma cell and with Breast carcinoma cell were 86.2 µM and 84.2 µM, respectively. In addition, the CC50 in the assay with Melanoma cell line was determined as 99.1 µM.
Regarding `COc1cc2c(cc1C)NC(=O)/C2=C/c1c(OC)nc2sc(C)cn12`, the GI50 in the assay on CNS carcinoma cell turned out to be 5.7 µM; in the assay with Melanoma cell line, 31.5 µM; in the assay on Renal cancer cell line it was 5.81 µM; in assay [1] it was 42.9 µM; with NSCLC it was 5.25 µM; in the assay with Prostatic carcinoma cell, 18.8 µM. Besides, the GI50 was determined as 7.22 µM in the assay on Ovarian carcinoma cell and 4.57 µM with Breast carcinoma cell. Moreover, the TGI in the assay with CNS carcinoma cell was 20.4 µM; in the assay on Melanoma cell line, 91.7 µM; in the assay with Renal cancer cell line, 58.9 µM; in [1], 91.7 µM; in the assay with NSCLC, 74.9 µM; in the assay with Ovarian carcinoma cell, 47.1 µM. Besides, in the assay with Breast carcinoma cell, net growth stopped (TGI) at 50.9 µM. Besides, the CC50 in the assay with CNS carcinoma cell was 68.3 µM. Further, the LC50 (50% lethal concentration) worked out at 90.6 µM in the assay with Renal cancer cell line and 91.4 µM with Ovarian carcinoma cell. Besides, the LC50 in the assay with NSCLC worked out at 98 µM. Further, in the assay with Breast carcinoma cell, the LC50 (concentration killing 50% of cells) is 91.4 µM.
Regarding `COc1cc2c(c(OC)c1OC)/C(=C\c1c(OC)nc3sc(C)cn13)C(=O)N2`, the GI50 came to 5.73 µM in the assay with Leukemia cell; 7.79 µM in the assay on CNS carcinoma cell; 7.86 µM with Melanoma cell line; 9.36 µM in the assay with Renal cancer cell line; 6.89 µM in [1]; 9.26 µM with NSCLC. Besides, the GI50 in the assay on Prostatic carcinoma cell stood at 11.3 µM; in the assay on Ovarian carcinoma cell, 13.8 µM; with Breast carcinoma cell, 5.37 µM. Also, the concentration for total growth inhibition (TGI) with CNS carcinoma cell amounted to 33.6 µM; in the assay with Melanoma cell line, 65.7 µM; in the assay with Renal cancer cell line, 45 µM; in assay [1], 69.9 µM; with NSCLC, 58.8 µM; with Ovarian carcinoma cell, 63.2 µM. For the same compound, in the assay with Breast carcinoma cell, net growth stopped (TGI) at 29.2 µM. Further, the CC50 with CNS carcinoma cell is 81.4 µM; with Melanoma cell line, 95.6 µM; in assay [1], 97.2 µM. Also, the LC50 (50% lethal concentration) is 98.2 µM with Renal cancer cell line and 93 µM in the assay on Ovarian carcinoma cell. In the assay with NSCLC, this compound showed an LC50 of 99.4 µM. Further, in the assay on Breast carcinoma cell, the LC50 (concentration killing 50% of cells) worked out at 99.3 µM.
Take `COc1nc2sc(C)cn2c1/C=C1/C(=O)Nc2c1ccc1ccccc21`: the GI50 in the assay on Leukemia cell turned out to be 0.34 µM; with CNS carcinoma cell, 0.42 µM; with Melanoma cell line, 0.52 µM; in the assay on Renal cancer cell line, 1.06 µM; in assay [1] it was 0.37 µM; in the assay on NSCLC, 2.82 µM. Also, the values for the GI50 in the assay with Prostatic carcinoma cell, in the assay on Ovarian carcinoma cell and in the assay on Breast carcinoma cell were 0.3 µM, 0.62 µM and 0.79 µM, respectively. The TGI was 84.8 µM with Leukemia cell; 38.6 µM with CNS carcinoma cell; 43.3 µM in the assay on Melanoma cell line; 38.3 µM in the assay on Renal cancer cell line; 34.6 µM in [1]; 45.3 µM in the assay on NSCLC. The TGI in the assay on Prostatic carcinoma cell is 35.2 µM; in the assay on Ovarian carcinoma cell, 35.3 µM; with Breast carcinoma cell, 51.3 µM. Besides, the CC50 with CNS carcinoma cell was 82.9 µM; in the assay with Melanoma cell line, 95 µM; in assay [1], 71.1 µM; in the assay on Prostatic carcinoma cell (read-out: LC50 (the source's name)) it was 75.9 µM. For the same compound, the values for the LC50 (50% lethal concentration) in the assay with Renal cancer cell line and in the assay with Ovarian carcinoma cell were 89.6 µM and 91.2 µM, respectively. Besides, the LC50 in the assay on NSCLC came out at 91.4 µM.
